# Test results from ChEMBL document CHEMBL1122366, “Potential antiatherosclerotic agents. 3. Substituted benzoic and non benzoic acid analogues of cetaben” (1983).
# Several values for one entry are separate records, joined by “and”; a condition that tells them apart may be missing. Equal entries are not always repeated.
# Assays:
# [1] = test system: Rattus norvegicus; experiment: In vivo sterol lowering activity at dose of 0.10 % of the diet; assay type: functional
# Outline: (§1)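 Normal rats were dosed in the diet. Serum sterol and triglyceride levels were measured and expressed as the mean percent of control values. Significance versus control was reported at p < 0.05, 0.01 and 0.001.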
# [2] = test system: Rattus norvegicus; experiment: In vivo sterol lowering activity when dosed as 0.01 % of the diet; assay type: functional; outline: as §1
# [3] = test system: Rattus norvegicus; experiment: In vivo triglyceride lowering activity when dosed as 0.01 % of the diet; assay type: functional; outline: as §1
# [4] = test system: Rattus norvegicus; experiment: In vivo sterol lowering activity when dosed as 0.03 % of the diet; assay type: functional; outline: as §1
# [5] = test system: Rattus norvegicus; experiment: In vivo triglyceride lowering activity dosed at 0.10 % of the diet.; assay type: functional; outline: as §1
# [6] = test system: Rattus norvegicus; experiment: In vivo triglyceride lowering activity when dosed at 0.03 % of the diet; assay type: functional; outline: as §1
# [7] = molecular target: T1, Sterol O-acyltransferase 1 (Rattus norvegicus) (UniProt O70536); experiment: In vitro inhibition of acyl coenzyme A:cholesterol acyltransferase; design: concentration or dose not given beside the values; conditions: concentration not given here
# T1 sequence (whole entry): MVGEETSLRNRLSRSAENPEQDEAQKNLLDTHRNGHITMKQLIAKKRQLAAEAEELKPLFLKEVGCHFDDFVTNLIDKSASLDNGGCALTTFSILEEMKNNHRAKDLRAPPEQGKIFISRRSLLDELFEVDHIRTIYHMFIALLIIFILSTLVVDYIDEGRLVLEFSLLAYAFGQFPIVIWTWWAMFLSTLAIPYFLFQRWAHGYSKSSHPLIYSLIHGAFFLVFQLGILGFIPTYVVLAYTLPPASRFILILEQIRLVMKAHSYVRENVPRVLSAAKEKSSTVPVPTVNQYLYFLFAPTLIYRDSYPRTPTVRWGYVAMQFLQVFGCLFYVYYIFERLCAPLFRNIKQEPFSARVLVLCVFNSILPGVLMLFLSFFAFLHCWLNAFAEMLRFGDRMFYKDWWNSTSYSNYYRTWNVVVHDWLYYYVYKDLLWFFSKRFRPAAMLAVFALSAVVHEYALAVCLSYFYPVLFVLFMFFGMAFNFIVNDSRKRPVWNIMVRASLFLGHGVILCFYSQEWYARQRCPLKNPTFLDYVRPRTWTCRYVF
# Outline: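 Enzyme fatty acyl-CoA:cholesterol acyltransferase (ACAT), assayed in vitro at a single drug concentration of 5.2 μg/mL. The value is the mean percent inhibition of enzyme activity.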
inhibition [7],Compound,"serum sterol level, percent of control [1]","serum sterol level, % of control [2]","serum triglyceride level, percent of control [3]","serum sterol level, percent of control [4]","serum triglyceride, percent of control [5]","serum triglyceride level, percent of control [6]"
–,CCCCCCCCCCCCCCCCNc1ccc(C(=O)OCC(O)CO)cc1 (configuration not stated),<71%,<85%,<73%,<82%,<45%,<67%
< 40%,C=CCOC(=O)c1ccc(NCCCCCCCCCCCCCCCC)cc1,<81%,94%,–,103%,<70%,<60%
–,CCCCCCCCCCCCCCCCN(C(C)=O)c1ccc(COC(C)=O)cc1,95%,97%,<70%,93%,80%,<71%
–,CCCCCCCCCCCCCCCCN(C(C)=O)c1ccc(C(=O)O)cc1,103%,105%,109%,105%,121%,107%
–,CCCCCCCCCCCCCCCCCCN(CC)c1ccc(C(=O)O)cc1,108%,102%,85%,102%,103%,102%
–,Br.CCCCCCCCCCCCCCCCNc1ccc(COC(C)=O)cc1,<85%,93%,79%,92%,114%,135%
–,CCCCCCCCCCCCCCCCNc1ccc(C(=O)O)c(Cl)c1,95%,100%,113%,95%,101%,109%
–,CCCCCCCCCCCCCCCCNc1ccc(C(=O)O)cc1 [CETABEN],<54%,<72%,<71%,<71%,<31%,<45%
< 24%,CCCCCCCCCCCCCCCCNc1ccc(C(=O)OCC(COC)OC)cc1 (configuration not stated),82%,–,–,83%,70%,62%
–,CCCCCCCCCCCCCCCCCN(CC)c1ccc(C(=O)O)cc1,95%,98%,126%,98%,106%,108%
–,CCCCCCCCCCCCCCCCNc1ccc(CO)cc1,95%,98%,110%,95%,91%,117%
–,CCCCCCCCCCCCCCN(C(C)=O)c1ccc(C(=O)O)cc1,91%,95%,98%,<80%,96%,80%
–,CCCCCCCCCCCCCCCCNc1ccc(C(=O)OCCN(C)C)cc1.Cl,92%,99%,77%,<92%,<59%,73%
–,CCCCCCCCCCCCCCCCN(CC(=O)O)c1ccc(C(=O)O)cc1,93%,105%,105%,109%,99%,100%
–,CCCCCCCCCCCCCCCCCN(C)c1ccc(C(=O)O)cc1,98%,97%,98%,98%,109%,134%
–,CCCCCCCCCCCCCCCCNc1ccc(C(=O)OCC)cc1C,103%,92%,81%,<87%,95%,94%
–,CCCCCCCCCCCCCCCCNc1ccc(C(=O)[N-]S(=O)(=O)c2ccc(C)cc2)cc1.[Na+],<48%,<64%,<52%,<52%,<32%,<37%
–,CCCCCCCCCCCCCCCCCCN(C)c1ccc(C(=O)O)cc1,91%,101%,86%,92%,<75%,<61%
–,CCCCCCCCCCCCCCCCNc1ccc(C(=O)OCC(O)CO)cc1.Cl (configuration not stated),<69%,<88%,98%,92%,<30%,<49%
–,CCCCCCCCCCCCCCCCN(C)c1ccc(C(=O)OCC)cc1,<74%,<70%,<64%,84%,78%,<73%
–,CCCCCCCCCCCCCCCCNc1ccc(C(=O)O)cc1Br,93% and 97%,92% and 101%,95% and 104%,100% and 99%,91% and 100%,96% and 99%
–,CCCCCCCCCCCCCCCCN(C)c1ccc(C(=O)O)cc1,85%,85%,<81%,92%,56%,<66%
–,CCCCCCCCCCCCCCCCN(CCCCCCCCCCCCCCCC)c1ccc(C(=O)O)c2ccccc12,101%,111%,100%,109%,112%,99%
–,CCCCCCCCCCCCCCN(C)c1ccc(C(=O)O)cc1,97%,97%,82%,94%,103%,92%
–,CCCCCCCCCCCCCCCCNc1ccc(CC(=O)O)cc1,87%,93%,76%,87%,<63%,81%
–,CCCCCCCCCCCCCCCCN(CC)c1ccc(C(=O)[O-])cc1.[Na+],116%,114%,–,116%,–,–
59%,CCCCCCCCCCCCCCCCNc1ccc(C(=O)N2CCCC2)cc1,101%,113%,75%,98%,95%,–
7%,CCCCCCCCCCCCCCCCNc1ccc(C(=O)CCC(=O)OC)cc1,<84%,–,–,<81%,86%,93%
–,CCCCCCCCCCCCCCCCNc1ccc(C(N)=O)cc1,<86%,100%,–,102%,114%,–
